In PMC3479660 (Thrombosis and haemostasis, 2012):

Legend:
[1] = target: T1, P2Y12 receptor (Homo sapiens, UniProt Q9H244); test: [3H]PSB-0413 radioligand competition binding, Sf9 insect cell membranes; settings: for rank order of potency at labelled binding sites: unpublished data of the authors
[2] = system: washed platelets; format: cell-based, human; settings: intermediates 30 μM vs 2-MeSADP 0.04 μM
[3] = system: washed platelets; test: Calcium flux assay on platelets; format: cell-based, human; settings: 30 μM FPP
[4] = target: T1, P2Y12 receptor; test: [35S]GTPγS binding in isolated platelet membranes; format: biochemical
[5] = system: human platelets; test: LTA with PRP: TRAP-mediated platelet aggregation; format: cell-based; settings: 30 μM FPP, TRAP 15 μM
[6] = system: human platelets; test: LTA: 2-MeSADP-stimulated platelet aggregation; format: cell-based; settings: for effect on 2-MeSADP-stimulated platelet aggregation: 30 μM test compound, 30 nM 2-MeS-ADP, PRP
Method in brief: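 In human PRP (300,000 cells/μl), aggregation was stimulated with 2-MeSADP (30 nM) with or without 30 μM test compound. Full 2-MeSADP concentration-response curves were run alone or after pre-incubation with 15 or 30 μM test compound. Values were normalised to 2-MeSADP alone and EC50 was derived from the curves; n=6.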

[7] = system: human platelets; test: LTA with PRP: LPA-stimulated platelet aggregation; format: cell-based; settings: 30 μM test compound pre-incubated, LPA 10 μM
Method in brief: (§1)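 Turbidimetric light transmission aggregometry was run on human PRP normalised to 300,000 cells/μl. Platelets were pre-treated for 5 min with 30 μM test compound, then given 10 μM LPA. Shape change was taken from the traces (n=10). Aggregation was reported as mean platelet aggregation in % (n=8).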

[8] = system: human platelets; test: LTA with PRP: epinephrine-mediated platelet aggregation; format: cell-based; settings: 30 μM FPP, epinephrine 1 μM
Method in brief: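 For light transmission aggregometry, human platelets were normalised to 300,000 cells/μl and exposed to 30 μM test compound before agonist. Epinephrine was added at 1 μM (n=15); the TRAP arm had n=7. Representative traces accompanied the bar data.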

[9] = system: human platelets; test: LTA with PRP: LPA-stimulated platelet shape change; format: cell-based
Method in brief: as §1

T1 sequence (Q9H244 whole entry): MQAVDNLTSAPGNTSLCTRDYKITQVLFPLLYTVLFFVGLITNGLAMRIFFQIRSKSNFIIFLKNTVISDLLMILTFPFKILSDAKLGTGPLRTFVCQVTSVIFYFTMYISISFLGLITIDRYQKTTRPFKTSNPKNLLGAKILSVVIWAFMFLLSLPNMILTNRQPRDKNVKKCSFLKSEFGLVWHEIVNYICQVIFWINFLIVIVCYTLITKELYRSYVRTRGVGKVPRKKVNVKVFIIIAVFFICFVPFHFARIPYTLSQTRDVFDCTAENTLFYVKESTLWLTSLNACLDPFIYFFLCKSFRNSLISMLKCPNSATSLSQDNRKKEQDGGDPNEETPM

For `Nc1ncnc2c1ncn2[C@@H]1O[C@H](COP(=O)(O)OP(=O)(O)O)[C@@H](O)[C@H]1O` [ADP, adenosine diphosphate], the “extent of inhibition of [3H]PSB-0413 binding” value [1] was “complete inhibition” and the “rank order of potency at labelled binding sites” value [1] was “PSB-0739 ([21], [22]). >2-methylthio-ADP > ADP”.
With `CC(C)=CCOP(=O)(O)OP(=O)(O)O.N.N.N` [DMAPP, γ,γ-dimethylallyl pyrophosphate triammonium salt] the “antagonistic activity on platelets stimulated by 2-MeSADP” value (shortened to “antagonistic activity”) [2] was “Only FPP displayed a statistically significant effect”.
In the case of `CC(C)=CCCC(C)=CCCC(C)=CCOP(=O)(O)O.N.N` [FMP, 3,7,11-trimethyl-2,6,10-dodecatrien-1-yl monophosphate ammonium salt], the “antagonistic activity” value [2] is reported as “Only FPP displayed a statistically significant effect”.
With `CC(C)=CCCC(C)=CCCC(C)=CCOP(=O)(O)OP(=O)(O)O.N.N.N` [FPP, 3,7,11-Trimethyl-2,6,10-dodecatrien-1-yl pyrophosphate ammonium salt] the “effect on ADP-stimulated calcium signalling” value ([3]; 5 μM ADP) was “no statistical significance”, the “effect on thrombin-stimulated calcium signalling” value ([3]; thrombin 0.5 U/ml) was “no statistical significance” and the IC50 [4] was 45 µM. For the same molecule, the “effect of compound alone on [35S]GTPγS binding” value ([4]; FPP 1 M alone (so in the source)) was “small, but significant, increase”, the “concentrations at which FPP independently stimulated [35S]GTPγS binding” value ([4]; platelet membranes) was “below 6 μM” and the “effect on TRAP-stimulated platelet aggregation” value [5] was “unaffected”. For the same molecule, the “effect on 2-MeSADP-stimulated platelet aggregation” value [6] was “clear, concentration-dependent inhibition”, the inhibition at 10 µM ([6]; Homo sapiens, Platelet, read-out: inhibition of 2-MeSADP-stimulated aggregation) was 40 ± 5% and the “effect on LPA-stimulated platelet aggregation” value [7] was “no effect”. For the same molecule, the IC50 [1] was 65.8 µM, the “extent of inhibition of [3H]PSB-0413 binding” value [1] was “partial inhibition” and the “maximal inhibition of [3H]PSB-0413 binding” value ([1]; very high concentrations) was 30–40%. For the same molecule, the “effect on epinephrine-stimulated platelet aggregation” value [8] was “unaffected”, the “effect on LPA-stimulated platelet shape change” value ([9]; 30 μM FPP, 10 μM LPA, p=0.017) was “potentiated” and the “platelet shape change, compound alone” value ([9]; FPP alone) was “unable to show an effect”. For the same molecule, the “antagonistic activity” value [2] was “statistically significant effect”.
For `CC(C)=CCC/C(C)=C/CC/C(C)=C/CC/C(C)=C/COP(=O)(O)OP(=O)(O)O.N.N.N` [GGPP, all trans-3,7,11,15-tetra-methyl-2,6,10,14-hexadecatetraenyl pyrophosphate ammonium salt], the “antagonistic activity” value [2] was “Only FPP displayed a statistically significant effect”.
For `CC(C)=CCC/C(C)=C/COP(=O)(O)OP(=O)(O)O.N.N.N` [GPP, trans-3,7-dimethyl-2,6-octadienyl pyrophosphate ammonium salt], the “antagonistic activity” value [2] was “Only FPP displayed a statistically significant effect”.
In the case of `C=C(C)CCOP(=O)(O)OP(=O)(O)O.N.N.N` [IPP, isopentenyl pyrophosphate triammonium salt], the “antagonistic activity” value [2] is reported as “Only FPP displayed a statistically significant effect”.
`CCCCC/C=C\C/C=C\C/C=C\C/C=C\CCCC(=O)NCC(=O)O` [NAG, N-arachidonoylglycine, reference compound] was tested, and the “effect on 2-MeSADP-stimulated platelet aggregation” value [6] was “without effect” and the “effect on LPA-stimulated platelet aggregation” value [7] was “No statistically significant inhibitory effect”.
`Nc1c(S(=O)(=O)[O-])cc(Nc2ccc(Nc3ccccc3)c(S(=O)(=O)[O-])c2)c2c1C(=O)c1ccccc1C2=O.[Na+].[Na+]` [PSB-0739, 1-amino-4-[4-phenylamino-sulfophenylamino]-9,10-dioxo-9,10-dihydroanthracene-2-sulfonic acid disodium salt] was tested, and the “extent of inhibition of [3H]PSB-0413 binding” value [1] was “complete inhibition” and the “rank order of potency at labelled binding sites” value [1] was “PSB-0739 ([21], [22]). >2-methylthio-ADP > ADP”.
`CCCSc1nc(N[C@@H]2C[C@H]2c2ccc(F)c(F)c2)c2nnn([C@@H]3C[C@H](OCCO)[C@@H](O)[C@H]3O)c2n1` [ticagrelor, Ticagrelor, reference compound] was tested, and the “effect on 2-MeSADP dose response curve of [35S]GTPγS binding” value ([4]; 60 nM ticagrelor) was “right-shifted the dose response curve” and the “effect on FPP-stimulated [35S]GTPγS binding” value ([4]; 10 μM ticagrelor) was “readily blocked”.
